Reference: ChEMBL document CHEMBL1944507, “Structure-activity relationships for amide-, carbamate-, and urea-linked analogues of the tuberculosis drug (6S)-2-nitro-6-{[4-(trifluoromethoxy)benzyl]oxy}-6,7-dihydro-5H-imidazo[2,1-b][1,3]oxazine (PA-824)” (J Med Chem, 2012)
≈ marks a conversion by molar mass, not a printed value.

Legend:
[1] = tested on: Mycobacterium tuberculosis; assay: Antimicrobial activity against Mycobacterium tuberculosis H37Rv ATCC 27294 harboring pFCA-lux AB gene measured under aerobic condition after 8 days by luminescence analysis; type: functional; conditions: H37Rv ATCC 27294, 192 h
Outline: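 MABA: replicating M. tb H37Rv exposed to compound aerobically for 8 days. […] Mean of at least two independent determinations ± SD.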

[2] = tested on: Mycobacterium tuberculosis; assay: Antimicrobial activity against Mycobacterium tuberculosis H37Rv ATCC 27294 harboring pFCA-lux AB gene measured under anaerobic condition after 11 days by luminescence analysis; type: functional; conditions: H37Rv ATCC 27294, 264 h
Outline: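 LORA: luminescence-based low-oxygen-recovery assay on nonreplicating M. tb, 11-day anaerobic exposure. MIC is the mean of at least two independent determinations ± SD.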

Compound | MIC [1] [µM] | MIC [2] [µM]
O=C(Nc1ccc(-c2ccc(C(F)(F)F)nc2)cc1)N[C@@H]1COc2nc([N+](=O)[O-])cn2C1 | 0.17 (≈ 0.0762 µg/mL) | 17 (≈ 7.62 µg/mL)
O=C(N[C@@H]1COc2nc([N+](=O)[O-])cn2C1)OCc1ccc(-c2ccc(F)nc2)cc1 | 0.34 (≈ 0.141 µg/mL) | 4.3 (≈ 1.78 µg/mL)
O=C(NCc1ccc(-c2ccc(C(F)(F)F)nc2)cc1)O[C@@H]1COc2nc([N+](=O)[O-])cn2C1 | 0.69 (≈ 0.32 µg/mL) | 11 (≈ 5.1 µg/mL)
O=[N+]([O-])c1cn2c(n1)OC[C@@H](NS(=O)(=O)c1cccc(OC(F)(F)F)c1)C2 | > 64 | > 64
O=C(Nc1ccc(-c2ccc(C(F)(F)F)cc2)cc1)O[C@@H]1COc2nc([N+](=O)[O-])cn2C1 | 0.055 (≈ 0.0247 µg/mL) | > 32
O=C(O[C@@H]1COc2nc([N+](=O)[O-])cn2C1)N1CCC(Oc2ccc(C(F)(F)F)nc2)CC1 | 0.14 (≈ 0.064 µg/mL) | 27 (≈ 12.3 µg/mL)
O=C(Nc1ccc(-c2ccc(OC(F)(F)F)cc2)cc1)N[C@@H]1COc2nc([N+](=O)[O-])cn2C1 | 0.06 (≈ 0.0278 µg/mL) | 18 (≈ 8.34 µg/mL)
O=C(Nc1ccc(-c2ccnc(C(F)(F)F)c2)cc1)N[C@@H]1COc2nc([N+](=O)[O-])cn2C1 | 0.36 (≈ 0.161 µg/mL) | 13 (≈ 5.83 µg/mL)
O=C(N[C@@H]1COc2nc([N+](=O)[O-])cn2C1)OCc1ccc(-c2ccc(F)cc2)cc1 | 0.085 (≈ 0.0351 µg/mL) | 4.2 (≈ 1.73 µg/mL)
CN(C(=O)c1ccc(OC(F)(F)F)cc1)[C@@H]1COc2nc([N+](=O)[O-])cn2C1 | 22 (≈ 8.5 µg/mL) | > 64
O=C(Cc1ccc(OC(F)(F)F)cc1)N[C@@H]1COc2nc([N+](=O)[O-])cn2C1 | 0.27 (≈ 0.104 µg/mL) | 21 (≈ 8.11 µg/mL)
O=C(Nc1cccc(-c2ccc(F)nc2)c1)N[C@@H]1COc2nc([N+](=O)[O-])cn2C1 | 0.23 (≈ 0.0916 µg/mL) | 15 (≈ 5.98 µg/mL)
O=C(Nc1ccc(-c2ccc(C(F)(F)F)cc2)cc1)N[C@@H]1COc2nc([N+](=O)[O-])cn2C1 | 0.19 (≈ 0.085 µg/mL) | > 32
O=[N+]([O-])c1cn2c(n1)OC[C@@H](NCc1ccc(OC(F)(F)F)cc1)C2 | 0.22 (≈ 0.0788 µg/mL) | 5.3 (≈ 1.9 µg/mL)
O=C(Nc1cccc(-c2ccc(C(F)(F)F)cc2)c1)O[C@@H]1COc2nc([N+](=O)[O-])cn2C1 | 0.04 (≈ 0.0179 µg/mL) | 1 (≈ 0.448 µg/mL)
O=C(Nc1cccc(-c2ccc(C(F)(F)F)cc2)c1)N[C@@H]1COc2nc([N+](=O)[O-])cn2C1 | 0.035 (≈ 0.0157 µg/mL) | 3.6 (≈ 1.61 µg/mL)
CN([C@@H]1COc2nc([N+](=O)[O-])cn2C1)S(=O)(=O)c1ccc(OC(F)(F)F)cc1 | 0.53 (≈ 0.224 µg/mL) | 22 (≈ 9.29 µg/mL)

Compound | MIC [1] [µM] | MIC [2] [µM]
O=C(N[C@@H]1COc2nc([N+](=O)[O-])cn2C1)OCc1ccc(OC(F)(F)F)cc1 | 0.15 (≈ 0.0603 µg/mL) | 11 (≈ 4.43 µg/mL)
O=C(Nc1ccc(-c2ccc(C(F)(F)F)nc2)cc1)O[C@@H]1COc2nc([N+](=O)[O-])cn2C1 | 0.25 (≈ 0.112 µg/mL) | 4.1 (≈ 1.84 µg/mL)
O=C(NCc1ccc(OC(F)(F)F)cc1)O[C@@H]1COc2nc([N+](=O)[O-])cn2C1 | 0.25 (≈ 0.101 µg/mL) | 17 (≈ 6.84 µg/mL)
O=C(Nc1ccc(-c2ccnc(C(F)(F)F)c2)cc1)O[C@@H]1COc2nc([N+](=O)[O-])cn2C1 | 0.75 (≈ 0.337 µg/mL) | 6.2 (≈ 2.79 µg/mL)
O=C(Cc1ccc(-c2ccc(F)nc2)cc1)N[C@@H]1COc2nc([N+](=O)[O-])cn2C1 | 0.68 (≈ 0.27 µg/mL) | > 32
O=C(CO[C@@H]1COc2nc([N+](=O)[O-])cn2C1)Nc1ccc(OC(F)(F)F)cc1 | 0.24 (≈ 0.0965 µg/mL) | 7.8 (≈ 3.14 µg/mL)
O=C(NCc1ccc(-c2ccc(F)cc2)cc1)O[C@@H]1COc2nc([N+](=O)[O-])cn2C1 | 0.11 (≈ 0.0454 µg/mL) | 4.5 (≈ 1.86 µg/mL)
O=C(COc1ccc(OC(F)(F)F)cc1)N[C@@H]1COc2nc([N+](=O)[O-])cn2C1 | 0.16 (≈ 0.0644 µg/mL) | 10 (≈ 4.02 µg/mL)
O=C(N[C@@H]1COc2nc([N+](=O)[O-])cn2C1)c1ccccc1OC(F)(F)F | 27 (≈ 10.1 µg/mL) | > 64
O=C(COc1ccc(-c2ccc(F)cc2)cc1)N[C@@H]1COc2nc([N+](=O)[O-])cn2C1 | 0.17 (≈ 0.0701 µg/mL) | 26 (≈ 10.7 µg/mL)
O=C(Nc1cccc(-c2ccc(F)cc2)c1)O[C@@H]1COc2nc([N+](=O)[O-])cn2C1 | 0.027 (≈ 0.0108 µg/mL) | 1.5 (≈ 0.598 µg/mL)
O=C(NCc1ccc(-c2ccc(C(F)(F)F)nc2)cc1)N[C@@H]1COc2nc([N+](=O)[O-])cn2C1 | 0.4 (≈ 0.185 µg/mL) | > 32
CN(C(=O)O[C@@H]1COc2nc([N+](=O)[O-])cn2C1)c1ccc(OC(F)(F)F)cc1 | 0.21 (≈ 0.0845 µg/mL) | 5.4 (≈ 2.17 µg/mL)
O=C(COc1ccc(-c2ccc(F)nc2)cc1)N[C@@H]1COc2nc([N+](=O)[O-])cn2C1 | 0.69 (≈ 0.285 µg/mL) | 31 (≈ 12.8 µg/mL)
O=[N+]([O-])c1cn2c(n1)OC[C@@H](OCc1ccccc1OC(F)(F)F)C2 | 1.8 (≈ 0.647 µg/mL) | 8.6 (≈ 3.09 µg/mL)
O=C(N[C@@H]1COc2nc([N+](=O)[O-])cn2C1)c1cccc(OC(F)(F)F)c1 | 4.9 (≈ 1.82 µg/mL) | > 64
O=C(COc1ccc(-c2ccc(OC(F)(F)F)cc2)cc1)N[C@@H]1COc2nc([N+](=O)[O-])cn2C1 | 0.18 (≈ 0.0861 µg/mL) | 25 (≈ 12 µg/mL)
